{"source": "ChEMBL document CHEMBL1127351", "about": "“Technetium-99m N,N'-bis(2-mercapto-2-methylpropyl)-2-aminobenzylamine: technetium-99m complexes of a novel bis(aminoethanethiol) ligand” (J Med Chem, 1994)", "key": {"[1]": {"species_on_record": "Rattus norvegicus", "experiment": "Biodistribution of compound was tested in rat blood at 2 min", "type": "ADME, organism-based", "settings": "in vivo", "how_it_was_run": "(§1)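 Male Sprague-Dawley rats (200–300 g) under ether anesthesia got an iv injection of 0.2 mL saline containing the 99mTc complex (2–5 μCi). At set times, blood was drawn by cardiac puncture and rats were killed by cardiectomy. Organs were excised, weighed and gamma-counted. % dose/organ was taken against diluted injected-dose standards. Values are the mean of three rats ± SEM.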"}, "[2]": {"species_on_record": "Rattus norvegicus", "experiment": "Biodistribution of compound was tested in rat blood at 15 min", "type": "ADME, organism-based", "settings": "in vivo, 0.25 h", "how_it_was_run": "as §1"}, "[3]": {"species_on_record": "Rattus norvegicus", "experiment": "Biodistribution of compound was tested in rat blood at 60 min", "type": "ADME, organism-based", "settings": "in vivo, 1 h", "how_it_was_run": "as §1"}, "[4]": {"species_on_record": "Rattus norvegicus", "experiment": "Biodistribution of compound was tested in rat kidney at 15 min", "type": "ADME, organism-based", "settings": "in vivo, 0.25 h", "how_it_was_run": "as §1"}, "[5]": {"species_on_record": "Rattus norvegicus", "experiment": "Biodistribution of compound was tested in rat kidney at 2 min", "type": "ADME, organism-based", "settings": "in vivo", "how_it_was_run": "as §1"}, "[6]": {"species_on_record": "Rattus norvegicus", "experiment": "Biodistribution of compound was tested in rat kidney at 60 min", "type": "ADME, organism-based", "settings": "in vivo, 1 h", "how_it_was_run": "as §1"}, "[7]": {"species_on_record": "Rattus norvegicus", "experiment": "Biodistribution of compound was tested in rat liver at 15 min", "type": "ADME, organism-based", "settings": "in vivo, 0.25 h", "how_it_was_run": "as §1"}, "[8]": {"species_on_record": "Rattus norvegicus", "experiment": "Biodistribution of compound was tested in rat liver at 2 min", "type": "ADME, organism-based", "settings": "in vivo", "how_it_was_run": "as §1"}, "[9]": {"species_on_record": "Rattus norvegicus", "experiment": "Biodistribution of compound was tested in rat liver at 60 min", "type": "ADME, organism-based", "settings": "in vivo, 1 h", "how_it_was_run": "as §1"}, "[10]": {"species_on_record": "Rattus norvegicus", "experiment": "Biodistribution of compound was tested in rat lung at 15 min", "type": "ADME, organism-based", "settings": "in vivo, 0.25 h", "how_it_was_run": "as §1"}, "[11]": {"species_on_record": "Rattus norvegicus", "experiment": "Biodistribution of compound was tested in rat lung at 2 min", "type": "ADME, organism-based", "settings": "in vivo", "how_it_was_run": "as §1"}, "[12]": {"species_on_record": "Rattus norvegicus", "experiment": "Biodistribution of compound was tested in rat lung at 60 min", "type": "ADME, organism-based", "settings": "in vivo, 1 h", "how_it_was_run": "as §1"}, "[13]": {"species_on_record": "Rattus norvegicus", "experiment": "Biodistribution of compound was tested in rat muscle at 15 min", "type": "ADME, organism-based, Muscle tissue", "settings": "in vivo, 0.25 h", "how_it_was_run": "as §1"}, "[14]": {"species_on_record": "Rattus norvegicus", "experiment": "Biodistribution of compound was tested in rat muscle at 2 min", "type": "ADME, organism-based, Muscle tissue", "settings": "in vivo", "how_it_was_run": "as §1"}, "[15]": {"species_on_record": "Rattus norvegicus", "experiment": "Biodistribution of compound was tested in rat muscle at 60 min", "type": "ADME, organism-based, Muscle tissue", "settings": "in vivo, 1 h", "how_it_was_run": "as §1"}, "[16]": {"species_on_record": "Rattus norvegicus", "experiment": "Biodistribution of compound was tested in rat skin at 15 min", "type": "ADME, organism-based, Zone of skin", "settings": "in vivo, 0.25 h", "how_it_was_run": "as §1"}, "[17]": {"species_on_record": "Rattus norvegicus", "experiment": "Biodistribution of compound was tested in rat skin at 2 min", "type": "ADME, organism-based, Zone of skin", "settings": "in vivo", "how_it_was_run": "as §1"}, "[18]": {"species_on_record": "Rattus norvegicus", "experiment": "Biodistribution of compound was tested in rat skin at 60 min", "type": "ADME, organism-based, Zone of skin", "settings": "in vivo, 1 h", "how_it_was_run": "as §1"}, "[19]": {"species_on_record": "Rattus norvegicus", "experiment": "Biodistribution of compound was tested in rat spleen at 2 min", "type": "ADME, organism-based", "settings": "in vivo", "how_it_was_run": "as §1"}, "[20]": {"species_on_record": "Rattus norvegicus", "experiment": "Biodistribution of compound was tested in rat brain at 15 min", "type": "ADME, organism-based", "settings": "in vivo, 0.25 h", "how_it_was_run": "as §1"}, "[21]": {"species_on_record": "Rattus norvegicus", "experiment": "Biodistribution of compound was tested in rat brain at 2 min", "type": "ADME, organism-based", "settings": "in vivo", "how_it_was_run": "as §1"}, "[22]": {"species_on_record": "Rattus norvegicus", "experiment": "Biodistribution of compound was tested in rat brain at 60 min", "type": "ADME, organism-based", "settings": "in vivo, 1 h", "how_it_was_run": "as §1"}, "[23]": {"species_on_record": "Rattus norvegicus", "experiment": "Biodistribution of compound was tested in rat heart at 15 min", "type": "ADME, organism-based", "settings": "in vivo, 0.25 h", "how_it_was_run": "as §1"}, "[24]": {"species_on_record": "Rattus norvegicus", "experiment": "Biodistribution of compound was tested in rat heart at 2 min", "type": "ADME, organism-based", "settings": "in vivo", "how_it_was_run": "as §1"}, "[25]": {"species_on_record": "Rattus norvegicus", "experiment": "Biodistribution of compound was tested in rat spleen at 60 min", "type": "ADME, organism-based", "settings": "in vivo, 1 h", "how_it_was_run": "as §1"}, "[26]": {"species_on_record": "Rattus norvegicus", "experiment": "Biodistribution of compound was tested in rat heart at 60 min", "type": "ADME, organism-based", "settings": "in vivo, 1 h", "how_it_was_run": "as §1"}, "[27]": {"species_on_record": "Rattus norvegicus", "experiment": "Biodistribution of compound was tested in rat spleen at 15 min", "type": "ADME, organism-based", "settings": "in vivo, 0.25 h", "how_it_was_run": "as §1"}, "[28]": {"species_on_record": "Rattus norvegicus", "experiment": "Biodistribution of compound was tested in rat blood at 30 min", "type": "ADME, organism-based", "settings": "in vivo, 0.5 h", "how_it_was_run": "as §1"}, "[29]": {"species_on_record": "Rattus norvegicus", "experiment": "Biodistribution of compound was tested in rat kidney at 30 min", "type": "ADME, organism-based", "settings": "in vivo, 0.5 h", "how_it_was_run": "as §1"}, "[30]": {"species_on_record": "Rattus norvegicus", "experiment": "Biodistribution of compound was tested in rat lung at 30 min", "type": "ADME, organism-based", "settings": "in vivo, 0.5 h", "how_it_was_run": "as §1"}, "[31]": {"species_on_record": "Rattus norvegicus", "experiment": "Biodistribution of compound was tested in rat muscle at 30 min", "type": "ADME, organism-based, Muscle tissue", "settings": "in vivo, 0.5 h", "how_it_was_run": "as §1"}, "[32]": {"species_on_record": "Rattus norvegicus", "experiment": "Biodistribution of compound was tested in rat skin at 30 min", "type": "ADME, organism-based, Zone of skin", "settings": "in vivo, 0.5 h", "how_it_was_run": "as §1"}, "[33]": {"species_on_record": "Rattus norvegicus", "experiment": "Biodistribution of compound was tested in rat spleen at 30 min", "type": "ADME, organism-based", "settings": "in vivo, 0.5 h", "how_it_was_run": "as §1"}, "[34]": {"species_on_record": "Rattus norvegicus", "experiment": "Biodistribution of compound was tested in rat heart at 30 min", "type": "ADME, organism-based", "settings": "in vivo, 0.5 h", "how_it_was_run": "as §1"}, "[35]": {"species_on_record": "Rattus norvegicus", "experiment": "Biodistribution of compound was tested in rat brain at 30 min", "type": "ADME, organism-based", "settings": "in vivo, 0.5 h", "how_it_was_run": "as §1"}, "[36]": {"species_on_record": "Rattus norvegicus", "experiment": "Biodistribution of compound was tested in rat liver at 30 min", "type": "ADME, organism-based", "settings": "in vivo, 0.5 h", "how_it_was_run": "as §1"}}}
{"substance": "technicium complex", "values": [{"measurement": "Dose/organ", "setting": "[1]", "value": 4.37, "unit": "%"}, {"measurement": "Dose/organ", "setting": "[2]", "value": 2, "unit": "%"}, {"measurement": "Dose/organ", "setting": "[3]", "value": 1.27, "unit": "%"}, {"measurement": "Dose/organ", "setting": "[4]", "value": 1.54, "unit": "%"}, {"measurement": "Dose/organ", "setting": "[5]", "value": 3.58, "unit": "%"}, {"measurement": "Dose/organ", "setting": "[6]", "value": 0.93, "unit": "%"}, {"measurement": "Dose/organ", "setting": "[7]", "value": 26.5, "unit": "%"}, {"measurement": "Dose/organ", "setting": "[8]", "value": 23.58, "unit": "%"}, {"measurement": "Dose/organ", "setting": "[9]", "value": 20.75, "unit": "%"}, {"measurement": "Dose/organ", "setting": "[10]", "value": 0.91, "unit": "%"}, {"measurement": "Dose/organ", "setting": "[11]", "value": 1.79, "unit": "%"}, {"measurement": "Dose/organ", "setting": "[12]", "value": 0.5, "unit": "%"}, {"measurement": "Dose/organ", "setting": "[13]", "value": 16.5, "unit": "%"}, {"measurement": "Dose/organ", "setting": "[14]", "value": 20.77, "unit": "%"}, {"measurement": "Dose/organ", "setting": "[15]", "value": 20.08, "unit": "%"}, {"measurement": "Dose/organ", "setting": "[16]", "value": 10.45, "unit": "%"}, {"measurement": "Dose/organ", "setting": "[17]", "value": 13.48, "unit": "%"}, {"measurement": "Dose/organ", "setting": "[18]", "value": 16.5, "unit": "%"}, {"measurement": "Dose/organ", "setting": "[19]", "value": 0.64, "unit": "%"}, {"measurement": "Dose/organ", "setting": "[20]", "value": 0.72, "unit": "%"}, {"measurement": "Dose/organ", "setting": "[21]", "value": 1.54, "unit": "%"}, {"measurement": "Dose/organ", "setting": "[22]", "value": 0.21, "unit": "%"}, {"measurement": "Dose/organ", "setting": "[23]", "value": 0.53, "unit": "%"}, {"measurement": "Dose/organ", "setting": "[24]", "value": 1.28, "unit": "%"}, {"measurement": "Dose/organ", "setting": "[25]", "value": 0.68, "unit": "%"}, {"measurement": "Dose/organ", "setting": "[26]", "value": 0.28, "unit": "%"}, {"measurement": "Dose/organ", "setting": "[27]", "value": 0.72, "unit": "%"}]}
{"substance": "tecnicium complex", "values": [{"measurement": "Dose/organ", "setting": "[1]", "value": 8.12, "unit": "%"}, {"measurement": "Dose/organ", "setting": "[28]", "value": 3.22, "unit": "%"}, {"measurement": "Dose/organ", "setting": "[5]", "value": 3.3, "unit": "%"}, {"measurement": "Dose/organ", "setting": "[29]", "value": 1.33, "unit": "%"}, {"measurement": "Dose/organ", "setting": "[8]", "value": 22.76, "unit": "%"}, {"measurement": "Dose/organ", "setting": "[11]", "value": 4.47, "unit": "%"}, {"measurement": "Dose/organ", "setting": "[30]", "value": 1.98, "unit": "%"}, {"measurement": "Dose/organ", "setting": "[14]", "value": 10.24, "unit": "%"}, {"measurement": "Dose/organ", "setting": "[31]", "value": 13.52, "unit": "%"}, {"measurement": "Dose/organ", "setting": "[17]", "value": 3.94, "unit": "%"}, {"measurement": "Dose/organ", "setting": "[32]", "value": 11.94, "unit": "%"}, {"measurement": "Dose/organ", "setting": "[19]", "value": 0.68, "unit": "%"}, {"measurement": "Dose/organ", "setting": "[33]", "value": 0.3, "unit": "%"}, {"measurement": "Dose/organ", "setting": "[34]", "value": 0.24, "unit": "%"}, {"measurement": "Dose/organ", "setting": "[21]", "value": 1.07, "unit": "%"}, {"measurement": "Dose/organ", "setting": "[35]", "value": 0.28, "unit": "%"}, {"measurement": "Dose/organ", "setting": "[24]", "value": 1.15, "unit": "%"}, {"measurement": "Dose/organ", "setting": "[36]", "value": 22.65, "unit": "%"}]}
